Results on 30 molecules are retold here after ChEMBL document CHEMBL2440116, “Structure-activity relationships of 2-aminothiazoles effective against Mycobacterium tuberculosis” (Bioorg Med Chem, 2013).

The test system of series [1] is Liver microsomes. Put plainly: Drug metabolism in human liver microsomes. In kind it is ADME, Microsome.
Series [2] has as its system Liver microsomes. The series can be described thus: Half life in human liver microsomes. It is filed as ADME, Microsome.
In series [3] the test system is Liver. Put plainly: Half life in CD-1 mouse liver microsomes. In kind it is ADME, Microsome. In outline: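 CD-1 mouse liver microsomes; compound from 2 mM DMSO stock in 0.1 M sodium phosphate pH 7.4 with NADPH, preincubated 5 min at 37 °C before microsomes added. Aliquots taken at 0–60 min and quenched with ice-cold acetonitrile, run in duplicate. Minus-NADPH control sampled at 0 and 60 min. Remaining parent measured by isocratic C8 HPLC with UV at 220 nm.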

Series [4] is described as follows: Therapeutic index, ratio of EC50 for african green monkey Vero cells to MIC for Mycobacterium tuberculosis H37Rv. In kind it is cell-based. Particulars: read-out: TI; call rule not given here.
Series [5] deals with Vero. Put plainly: Cytotoxicity against african green monkey Vero cells after 72 hrs by MTT assay. Particulars: Chlorocebus sabaeus. In kind it is cell-based. In outline:
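Vero (CCL-81) cells in MEM with 10% FBS, penicillin-streptomycin and Glutamax, seeded at 3.0×10⁴ per well and left to adhere overnight. Compounds added from DMSO at final 100–0.16 μM, triplicate, for 72 h at 37 °C, 4.5% CO2. Then MTT 1.0 mg/mL in phenol-red-free RPMI for 3 h, formazan dissolved in isopropanol, A570 minus A690. Viability taken relative to DMSO control; EC50 from dose-response curves.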

The test system of series [6] is Mycobacterium tuberculosis. The series can be described thus: Antitubercular activity against Mycobacterium tuberculosis H37Rv in GAST media with glycerol and alanine after 7 to 14 days by broth microdilution method. It is filed as functional.
For series [7], the system named is Mycobacterium tuberculosis. Put plainly: Antitubercular activity against Mycobacterium tuberculosis H37Rv in Middlebrook 7H9 broth with butyrate after 7 to 14 days by broth microdilution method. In kind it is functional.
Series [8] concerns Mycobacterium tuberculosis. The series can be described thus: Antitubercular activity against Mycobacterium tuberculosis H37Rv in Middlebrook 7H9 broth with glucose after 7 to 14 days by broth microdilution method. In kind it is functional. In outline:
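Broth microdilution of H37Rv in 7H9 with 0.8 g/L NaCl, 5 g/L BSA fraction V, 4 g/L glucose and 0.05% Tyloxapol. Run in quadruplicate from DMSO stocks with DMSO controls; isoniazid positive control.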

Series [9] in a line: Solubility of the compound. It is filed as physicochemical.

SMILES strings stand for the structures. Converted amounts (≈) assume the structure as drawn. Bounds are passed on as bounds.

In the case of `O=C(Nc1nc(-c2ccccn2)cs1)c1cccc(Cl)c1`, the Drug metabolism entry in series [1] is given as “Active”. Further, the values for the t1/2 in series [2] and in series [3] were 28 min and 19 min, respectively. Further, the selectivity ratio in [4] amounted to 30. Further, the EC50 in [5] was 7 µM. Besides, the MIC99 in series [6] came to 0.049 µM (≈ 0.0155 µg/mL); in series [7] it was 0.024 µM (≈ 0.00758 µg/mL); in series [8] it was 0.19 µM (≈ 0.06 µg/mL).
Consider `O=C(Nc1nc(-c2ccccn2)cs1)c1ccccc1`, for which, in [4], the selectivity ratio amounted to 18. The EC50 in series [5] was determined as 7.1 µM. The figures for the MIC99 in [6], in series [7] and in series [8] were 0.19 µM (≈ 0.0535 µg/mL), 0.19 µM (≈ 0.0535 µg/mL) and 0.39 µM (≈ 0.11 µg/mL), respectively.
With `COc1ccc(C(=O)Nc2nc(-c3ccccn3)cs2)cc1`, the t1/2 in [3] is reported as 16 min. Besides, the selectivity ratio in series [4] was 24. Further, a half-maximal response in series [5] (EC50) required 9.2 µM. Moreover, the MIC99 in series [6] was determined as 0.098 µM (≈ 0.0305 µg/mL); in series [7] it was 0.19 µM (≈ 0.0592 µg/mL); in series [8] it was 0.39 µM (≈ 0.121 µg/mL).
As to `O=C(Nc1nc(-c2ccccn2)cs1)c1cccc(F)c1`, in series [4], the selectivity ratio was found to be 3. For the same molecule, the response in [5] was half-maximal at 1.2 µM (EC50). In addition, the figures for the MIC99 in [6], in series [7] and in [8] were 0.049 µM (≈ 0.0147 µg/mL), 0.098 µM (≈ 0.0293 µg/mL) and 0.19 µM (≈ 0.0569 µg/mL), respectively.
Turning to `COc1cccc(C(=O)Nc2nc(-c3ccccn3)cs2)c1`, the selectivity ratio in series [4] turned out to be 7. Further, the response in series [5] was half-maximal at 2.8 µM (EC50). Further, the results for the MIC99 in series [6] and in series [8] were 0.098 µM (≈ 0.0305 µg/mL) and 0.19 µM (≈ 0.0592 µg/mL), respectively.
In the case of `O=C(Nc1nc(-c2ccccn2)cs1)c1cccc(OCc2ccccc2)c1`, the selectivity ratio in [4] came to 32. In series [5], this molecule returned an EC50 of 14.4 µM. Besides, the MIC99 in series [6] stood at 0.19 µM (≈ 0.0736 µg/mL); in series [7] it was 0.049 µM (≈ 0.019 µg/mL); in series [8], 0.39 µM (≈ 0.151 µg/mL).
Consider `O=C(Nc1nc(-c2ccccn2)cs1)c1cccc(Br)c1`, for which, in series [3], the t1/2 came out at 11 min. Further, the EC50 in series [5] is 16.1 µM. The MIC99 came to 0.049 µM (≈ 0.0177 µg/mL) in series [6], 0.024 µM (≈ 0.00865 µg/mL) in [7] and 0.098 µM (≈ 0.0353 µg/mL) in series [8].
The matching figures for `O=C(Nc1nc(-c2ccccn2)cs1)c1ccc(Br)cc1`: 6.8 min, 4.7 µM, 0.049 µM (≈ 0.0177 µg/mL), 0.098 µM (≈ 0.0353 µg/mL) and 0.19 µM (≈ 0.0684 µg/mL).
With `O=C(Nc1nc(-c2ccccn2)cs1)c1ccccc1Cl`, the selectivity ratio in [4] worked out at 1. Moreover, the midpoint of the response in series [5], the EC50, lay at 2 µM. For the same molecule, the MIC99 came out at 0.19 µM (≈ 0.06 µg/mL) in series [7] and 0.39 µM (≈ 0.123 µg/mL) in series [8].
On to `O=C(Nc1nc(-c2ccccn2)cs1)c1cccc(F)c1F`, for which the selectivity ratio in [4] came to 18. The molecule further had an EC50 in series [5] of 7.2 µM. Moreover, the MIC99 in series [6] was found to be 0.098 µM (≈ 0.0311 µg/mL); in [7], 0.19 µM (≈ 0.0603 µg/mL); in series [8] it was 0.39 µM (≈ 0.124 µg/mL).
On to `O=C(Nc1nc(-c2ccccn2)cs1)c1ccc(F)cc1F`, for which, in series [4], the selectivity ratio came out at 9. In [5], this molecule yielded an EC50 of 7.3 µM. In addition, the MIC99 in [6] came out at 0.19 µM (≈ 0.0603 µg/mL); in series [8], 0.39 µM (≈ 0.124 µg/mL).
Turning to `O=C(Nc1nc(-c2ccccn2)cs1)c1cc(F)ccc1F`, the selectivity ratio in series [4] amounted to 8. Moreover, in series [5], it took 3.3 µM to reach a half-maximal effect (EC50). The MIC99 in series [6] worked out at 0.098 µM (≈ 0.0311 µg/mL); in series [7], 0.19 µM (≈ 0.0603 µg/mL); in [8], 0.39 µM (≈ 0.124 µg/mL).
The like results for `O=C(Nc1nc(-c2ccccn2)cs1)c1c(F)cccc1F` were, in that order, 4, 3.2 µM, 0.19 µM (≈ 0.0603 µg/mL), 0.78 µM (≈ 0.248 µg/mL) and 0.78 µM (≈ 0.248 µg/mL).
The matching figures for `O=C(Nc1nc(-c2ccccn2)cs1)c1cc(F)cc(F)c1`: 8, 1.5 µM, 0.049 µM (≈ 0.0155 µg/mL), 0.098 µM (≈ 0.0311 µg/mL) and 0.19 µM (≈ 0.0603 µg/mL).
As to `O=C(Nc1nc(-c2ccccn2)cs1)c1c(F)cccc1Cl`, in series [5], a half-maximal response (EC50) required 1.3 µM. For the same molecule, the values for the MIC99 in series [6], in series [7] and in series [8] were 0.19 µM (≈ 0.0634 µg/mL), 0.39 µM (≈ 0.13 µg/mL) and 0.78 µM (≈ 0.26 µg/mL), respectively.
With `O=C(Nc1nc(-c2ccccn2)cs1)c1cccnc1Cl`, the selectivity ratio in [4] stood at 2. The same molecule came in with an EC50 in series [5] of 1.9 µM. Also, the MIC99 in [6] was found to be 0.19 µM (≈ 0.0602 µg/mL); in series [8] it was 0.39 µM (≈ 0.124 µg/mL).
As to `O=C(Nc1nc(-c2ccccn2)cs1)c1ccccn1`, in [4], the selectivity ratio is 0.9. The molecule further displayed an EC50 in [5] of 5.4 µM. Further, the MIC99 in series [6] is 1.6 µM (≈ 0.452 µg/mL); in series [7], 3.1 µM (≈ 0.875 µg/mL); in [8], 6.3 µM (≈ 1.78 µg/mL).
With `Cc1ccccc1C(=O)Nc1nc(-c2ccccn2)cs1`, the selectivity ratio in series [4] came out at 16. Further, it took 6.3 µM to reach a half-maximal effect in series [5] (EC50). The results for the MIC99 in series [7] and in series [8] were 0.19 µM (≈ 0.0561 µg/mL) and 0.39 µM (≈ 0.115 µg/mL), respectively.
Regarding `Cc1cccc(C(=O)Nc2nc(-c3ccccn3)cs2)c1`, the t1/2 in series [3] is listed as 6.7 min. In series [4], the selectivity ratio was found to be 11. The molecule further came in with an EC50 in series [5] of 4.1 µM. Further, the MIC99 came to 0.049 µM (≈ 0.0145 µg/mL) in series [6], 0.049 µM (≈ 0.0145 µg/mL) in series [7] and 0.19 µM (≈ 0.0561 µg/mL) in series [8].
Turning to `O=C(Nc1nc(-c2ccccn2)cs1)c1ccccc1OCc1ccccc1`, in series [9], the solubility result was “Insoluble”. Besides, the MIC99 was 50 µM (≈ 19.4 µg/mL) in series [6], over 50 µM in series [7] and over 50 µM in series [8].
For `O=C(Nc1nc(-c2ccccn2)cs1)c1ccc(OCc2ccccc2)cc1`, the selectivity ratio in series [4] worked out at 6. The same molecule registered an EC50 in series [5] of 2.3 µM. Also, the MIC99 is 0.098 µM (≈ 0.038 µg/mL) in [6] and 0.19 µM (≈ 0.0736 µg/mL) in series [8].
On to `COc1ccccc1C(=O)Nc1nc(-c2ccccn2)cs1`, for which, in series [4], the selectivity ratio worked out at 7. The same molecule displayed an EC50 in series [5] of 43.5 µM. Further, the MIC99 in series [6] turned out to be 1.6 µM (≈ 0.498 µg/mL); in [7] it was 3.1 µM (≈ 0.965 µg/mL); in series [8] it was 6.3 µM (≈ 1.96 µg/mL).
The like results for `CC(=O)c1ccccc1C(=O)Nc1nc(-c2ccccn2)cs1` were, in that order, 7, 86.7 µM, 3.13 µM (≈ 1.01 µg/mL), 12.5 µM (≈ 4.04 µg/mL) and 12.5 µM (≈ 4.04 µg/mL).
The like results for `CC(=O)c1cccc(C(=O)Nc2nc(-c3ccccn3)cs2)c1` were, in that order, 4, 1.5 µM, 0.098 µM (≈ 0.0317 µg/mL), 0.19 µM (≈ 0.0614 µg/mL) and 0.39 µM (≈ 0.126 µg/mL).
Molecule `CC(=O)c1ccc(C(=O)Nc2nc(-c3ccccn3)cs2)cc1` returned an EC50 in series [5] of 10.5 µM. Further, the figures for the MIC99 in series [7] and in [8] were 0.19 µM (≈ 0.0614 µg/mL) and 0.39 µM (≈ 0.126 µg/mL), respectively.
`Cc1ccccc1Nc1nc(-c2ccccn2)cs1`: the MIC99 in series [6] is 3.1 µM (≈ 0.829 µg/mL); in [7], 12.5 µM (≈ 3.34 µg/mL); in series [8], 12.5 µM (≈ 3.34 µg/mL).
For `Cc1ccc(C(=O)Nc2nc(-c3ccccn3)cs2)cc1`, the selectivity ratio in [4] is 27. Further, the response in series [5] was half-maximal at 10.5 µM (EC50). For the same molecule, the figures for the MIC99 in [6], in series [7] and in [8] were 0.098 µM (≈ 0.0289 µg/mL), 0.19 µM (≈ 0.0561 µg/mL) and 0.39 µM (≈ 0.115 µg/mL), respectively.
On to `c1ccc(Nc2nc(-c3ccccn3)cs2)cc1`, for which the MIC99 in series [6] is 12.5 µM (≈ 3.17 µg/mL); in series [7], 12.5 µM (≈ 3.17 µg/mL); in [8], 25 µM (≈ 6.33 µg/mL).
The molecule `O=C(Nc1nc(-c2ccccn2)cs1)c1ccc(F)cc1` displayed a concentration giving a half-maximal response (EC50) in series [5] of 2.5 µM. Also, the MIC99 in series [6] came to 0.098 µM (≈ 0.0293 µg/mL); in series [7], 0.19 µM (≈ 0.0569 µg/mL); in series [8] it was 0.39 µM (≈ 0.117 µg/mL).
`O=C(Nc1nc(-c2ccccn2)cs1)c1ccccc1Br` came in with an EC50 in [5] of 3.5 µM. Moreover, the MIC99 in series [6] was found to be 0.098 µM (≈ 0.0353 µg/mL); in series [8], 0.39 µM (≈ 0.14 µg/mL).
